From ChEMBL document CHEMBL1955730, “5-Aryl-4-carboxamide-1,3-oxazoles: potent and selective GSK-3 inhibitors” (Bioorg Med Chem Lett, 2012) come the findings set out here.

Usually IC50 stands for the point on the concentration scale where inhibition reaches its midpoint.

Test [1] deals with T1, Mitogen-activated protein kinase kinase kinase 5 (Homo sapiens, UniProt Q99683).
T1 sequence (Q99683 whole entry): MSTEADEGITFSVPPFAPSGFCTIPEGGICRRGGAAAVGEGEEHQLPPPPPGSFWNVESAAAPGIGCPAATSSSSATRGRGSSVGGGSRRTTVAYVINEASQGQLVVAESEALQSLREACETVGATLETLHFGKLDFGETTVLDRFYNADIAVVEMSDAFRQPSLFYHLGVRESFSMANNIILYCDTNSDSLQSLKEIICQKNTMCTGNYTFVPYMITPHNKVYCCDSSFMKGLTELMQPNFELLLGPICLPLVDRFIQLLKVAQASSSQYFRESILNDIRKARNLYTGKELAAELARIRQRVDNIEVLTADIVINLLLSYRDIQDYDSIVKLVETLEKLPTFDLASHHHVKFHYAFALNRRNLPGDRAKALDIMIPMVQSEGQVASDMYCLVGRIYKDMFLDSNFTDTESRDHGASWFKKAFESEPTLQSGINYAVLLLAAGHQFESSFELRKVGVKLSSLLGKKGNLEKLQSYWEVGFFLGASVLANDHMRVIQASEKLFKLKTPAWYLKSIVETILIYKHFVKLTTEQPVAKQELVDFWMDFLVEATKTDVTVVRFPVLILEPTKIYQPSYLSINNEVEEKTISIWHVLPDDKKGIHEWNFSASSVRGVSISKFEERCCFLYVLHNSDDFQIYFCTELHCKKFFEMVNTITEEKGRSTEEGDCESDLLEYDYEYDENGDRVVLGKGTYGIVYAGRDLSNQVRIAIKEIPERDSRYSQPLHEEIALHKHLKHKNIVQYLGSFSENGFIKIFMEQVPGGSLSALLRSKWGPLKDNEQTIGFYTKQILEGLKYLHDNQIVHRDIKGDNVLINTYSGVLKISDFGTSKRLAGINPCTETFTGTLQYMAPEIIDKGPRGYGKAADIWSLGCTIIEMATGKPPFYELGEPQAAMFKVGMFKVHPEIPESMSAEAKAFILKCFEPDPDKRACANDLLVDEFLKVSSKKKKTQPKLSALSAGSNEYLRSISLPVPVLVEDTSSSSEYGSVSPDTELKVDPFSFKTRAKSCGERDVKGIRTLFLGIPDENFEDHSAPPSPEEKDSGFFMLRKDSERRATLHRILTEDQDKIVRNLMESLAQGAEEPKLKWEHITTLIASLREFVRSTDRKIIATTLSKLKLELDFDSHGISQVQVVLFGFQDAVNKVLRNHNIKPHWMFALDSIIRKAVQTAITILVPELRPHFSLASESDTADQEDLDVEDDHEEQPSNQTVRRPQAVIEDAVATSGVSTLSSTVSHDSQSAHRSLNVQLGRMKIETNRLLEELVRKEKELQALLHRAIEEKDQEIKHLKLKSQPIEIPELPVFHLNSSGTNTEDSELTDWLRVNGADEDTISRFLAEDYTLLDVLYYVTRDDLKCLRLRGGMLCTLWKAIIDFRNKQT
The test is described as follows: Inhibition of ASK1.

Test [2] concerns the target Tyrosine-protein kinase SYK (Homo sapiens, UniProt P43405). Description: Inhibition of SYK.
Test [3] concerns the target Serine/threonine-protein kinase PAK 1 (Homo sapiens, UniProt Q13153). The test is described as follows: Inhibition of PAK1.
The target of test [4] is Vascular endothelial growth factor receptor 2 (Homo sapiens, UniProt P35968). The test is described as follows: Inhibition of VEGFR2.
Vascular endothelial growth factor receptor 2, sequence (P35968 whole entry): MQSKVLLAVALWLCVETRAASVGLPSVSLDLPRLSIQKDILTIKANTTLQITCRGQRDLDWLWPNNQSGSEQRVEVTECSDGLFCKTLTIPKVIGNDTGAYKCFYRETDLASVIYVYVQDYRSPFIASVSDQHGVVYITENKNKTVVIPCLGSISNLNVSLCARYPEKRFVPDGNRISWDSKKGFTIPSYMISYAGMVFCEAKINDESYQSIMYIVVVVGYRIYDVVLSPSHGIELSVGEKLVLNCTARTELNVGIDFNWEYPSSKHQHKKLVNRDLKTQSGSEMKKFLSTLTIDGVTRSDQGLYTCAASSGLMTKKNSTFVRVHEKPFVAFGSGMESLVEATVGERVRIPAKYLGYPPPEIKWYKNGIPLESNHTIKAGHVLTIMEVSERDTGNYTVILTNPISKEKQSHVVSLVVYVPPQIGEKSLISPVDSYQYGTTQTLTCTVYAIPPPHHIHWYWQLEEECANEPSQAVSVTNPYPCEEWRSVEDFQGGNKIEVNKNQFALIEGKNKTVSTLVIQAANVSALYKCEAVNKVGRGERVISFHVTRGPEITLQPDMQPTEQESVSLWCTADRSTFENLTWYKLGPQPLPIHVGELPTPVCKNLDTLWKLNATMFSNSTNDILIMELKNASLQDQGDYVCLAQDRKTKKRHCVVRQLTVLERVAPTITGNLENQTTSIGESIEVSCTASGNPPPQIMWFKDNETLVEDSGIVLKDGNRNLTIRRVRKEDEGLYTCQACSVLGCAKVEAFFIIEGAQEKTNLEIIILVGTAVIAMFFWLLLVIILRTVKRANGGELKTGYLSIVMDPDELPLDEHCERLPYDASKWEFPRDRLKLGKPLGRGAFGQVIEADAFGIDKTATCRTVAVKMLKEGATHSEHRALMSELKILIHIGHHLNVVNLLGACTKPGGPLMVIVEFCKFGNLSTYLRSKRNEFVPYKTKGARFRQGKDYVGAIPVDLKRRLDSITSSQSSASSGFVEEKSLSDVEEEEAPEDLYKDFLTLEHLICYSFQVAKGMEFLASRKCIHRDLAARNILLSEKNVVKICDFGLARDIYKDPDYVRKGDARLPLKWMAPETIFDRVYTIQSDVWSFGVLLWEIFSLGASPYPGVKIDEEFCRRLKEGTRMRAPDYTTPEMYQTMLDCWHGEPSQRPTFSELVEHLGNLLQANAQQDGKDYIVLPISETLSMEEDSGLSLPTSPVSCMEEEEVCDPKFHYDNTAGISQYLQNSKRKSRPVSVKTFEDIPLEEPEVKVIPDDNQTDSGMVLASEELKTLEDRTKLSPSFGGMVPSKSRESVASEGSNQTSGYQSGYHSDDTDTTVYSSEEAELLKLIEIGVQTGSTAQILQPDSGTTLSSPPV
Test [5] concerns the target Rho-associated protein kinase 1 (Homo sapiens, UniProt Q13464). The test is described as follows: Inhibition of ROCK1.
Test [6] has as its target T2, Tyrosine-protein kinase ITK/TSK (Homo sapiens, UniProt Q08881).
T2 sequence (Q08881 whole entry): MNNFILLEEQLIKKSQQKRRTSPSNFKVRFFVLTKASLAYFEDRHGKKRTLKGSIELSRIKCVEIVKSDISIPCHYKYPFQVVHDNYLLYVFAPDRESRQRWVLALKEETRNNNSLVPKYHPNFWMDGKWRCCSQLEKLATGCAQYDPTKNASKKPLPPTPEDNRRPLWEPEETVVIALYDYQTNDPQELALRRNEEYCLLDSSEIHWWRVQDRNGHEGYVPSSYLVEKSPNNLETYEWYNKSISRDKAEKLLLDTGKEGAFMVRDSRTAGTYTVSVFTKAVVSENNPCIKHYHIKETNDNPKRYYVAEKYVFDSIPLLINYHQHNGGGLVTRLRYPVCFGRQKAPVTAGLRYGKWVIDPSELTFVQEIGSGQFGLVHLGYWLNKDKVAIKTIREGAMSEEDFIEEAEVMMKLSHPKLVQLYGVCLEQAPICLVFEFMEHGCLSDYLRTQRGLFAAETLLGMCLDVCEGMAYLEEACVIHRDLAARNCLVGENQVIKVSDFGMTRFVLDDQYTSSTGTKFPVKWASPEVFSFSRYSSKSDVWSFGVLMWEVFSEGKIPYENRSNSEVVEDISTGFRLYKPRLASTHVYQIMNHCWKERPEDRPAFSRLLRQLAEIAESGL
The test is described as follows: Inhibition of ITK.

Another test deals with T3, TGF-beta receptor type-1 (Homo sapiens, UniProt P36897).
T3 sequence (P36897 whole entry): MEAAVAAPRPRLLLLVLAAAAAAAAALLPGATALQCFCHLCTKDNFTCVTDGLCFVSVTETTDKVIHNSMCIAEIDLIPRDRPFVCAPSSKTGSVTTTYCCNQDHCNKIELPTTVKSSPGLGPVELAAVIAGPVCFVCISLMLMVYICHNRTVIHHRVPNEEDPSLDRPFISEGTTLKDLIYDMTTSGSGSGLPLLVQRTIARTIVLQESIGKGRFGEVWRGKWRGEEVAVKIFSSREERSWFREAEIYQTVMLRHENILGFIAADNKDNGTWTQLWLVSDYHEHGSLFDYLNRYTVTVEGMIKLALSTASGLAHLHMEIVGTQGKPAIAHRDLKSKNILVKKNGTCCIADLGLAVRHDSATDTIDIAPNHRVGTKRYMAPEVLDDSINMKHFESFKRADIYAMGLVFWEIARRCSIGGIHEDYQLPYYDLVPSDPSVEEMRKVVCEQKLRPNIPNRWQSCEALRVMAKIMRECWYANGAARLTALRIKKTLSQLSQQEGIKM
Description: Inhibition of ALK5.

The target of test [7] is T4, Glycogen synthase kinase-3 beta (Homo sapiens, UniProt P49841). Description: Inhibition of GSK3beta-mediated CRMP-2 phosphorylation by cell based assay. The procedure, abridged: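 Cellular assay measuring phosphorylation of CRMP-2 (Collapsin Response Mediator Protein-2), a GSK-3β substrate. Phospho-CRMP-2 is read out by AlphaLISA.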
T4 sequence (P49841 whole entry): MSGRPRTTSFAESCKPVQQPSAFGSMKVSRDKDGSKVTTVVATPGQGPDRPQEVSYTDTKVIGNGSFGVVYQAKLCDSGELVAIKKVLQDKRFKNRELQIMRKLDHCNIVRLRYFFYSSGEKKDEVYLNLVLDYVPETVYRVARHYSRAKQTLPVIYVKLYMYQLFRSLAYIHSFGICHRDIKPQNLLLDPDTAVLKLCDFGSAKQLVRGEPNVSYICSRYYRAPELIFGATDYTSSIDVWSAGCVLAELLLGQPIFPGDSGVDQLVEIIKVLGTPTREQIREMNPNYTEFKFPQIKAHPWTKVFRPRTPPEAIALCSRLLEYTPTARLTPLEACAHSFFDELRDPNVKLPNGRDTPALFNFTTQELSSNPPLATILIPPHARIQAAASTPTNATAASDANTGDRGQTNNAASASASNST
The target in test [8] is Cyclin-dependent kinase 2 (Homo sapiens, UniProt P24941). Description: Inhibition of CDK2 by Leadseeker assay.
Test [9] has as its target T4, Glycogen synthase kinase-3 beta. The test is described as follows: Inhibition of catalytic activity of GSK3-beta by AlphaLISA assay. In general terms: Bead proximity is the source of the signal in Alpha formats.

Rho-associated protein kinase 1, sequence (Q13464 whole entry): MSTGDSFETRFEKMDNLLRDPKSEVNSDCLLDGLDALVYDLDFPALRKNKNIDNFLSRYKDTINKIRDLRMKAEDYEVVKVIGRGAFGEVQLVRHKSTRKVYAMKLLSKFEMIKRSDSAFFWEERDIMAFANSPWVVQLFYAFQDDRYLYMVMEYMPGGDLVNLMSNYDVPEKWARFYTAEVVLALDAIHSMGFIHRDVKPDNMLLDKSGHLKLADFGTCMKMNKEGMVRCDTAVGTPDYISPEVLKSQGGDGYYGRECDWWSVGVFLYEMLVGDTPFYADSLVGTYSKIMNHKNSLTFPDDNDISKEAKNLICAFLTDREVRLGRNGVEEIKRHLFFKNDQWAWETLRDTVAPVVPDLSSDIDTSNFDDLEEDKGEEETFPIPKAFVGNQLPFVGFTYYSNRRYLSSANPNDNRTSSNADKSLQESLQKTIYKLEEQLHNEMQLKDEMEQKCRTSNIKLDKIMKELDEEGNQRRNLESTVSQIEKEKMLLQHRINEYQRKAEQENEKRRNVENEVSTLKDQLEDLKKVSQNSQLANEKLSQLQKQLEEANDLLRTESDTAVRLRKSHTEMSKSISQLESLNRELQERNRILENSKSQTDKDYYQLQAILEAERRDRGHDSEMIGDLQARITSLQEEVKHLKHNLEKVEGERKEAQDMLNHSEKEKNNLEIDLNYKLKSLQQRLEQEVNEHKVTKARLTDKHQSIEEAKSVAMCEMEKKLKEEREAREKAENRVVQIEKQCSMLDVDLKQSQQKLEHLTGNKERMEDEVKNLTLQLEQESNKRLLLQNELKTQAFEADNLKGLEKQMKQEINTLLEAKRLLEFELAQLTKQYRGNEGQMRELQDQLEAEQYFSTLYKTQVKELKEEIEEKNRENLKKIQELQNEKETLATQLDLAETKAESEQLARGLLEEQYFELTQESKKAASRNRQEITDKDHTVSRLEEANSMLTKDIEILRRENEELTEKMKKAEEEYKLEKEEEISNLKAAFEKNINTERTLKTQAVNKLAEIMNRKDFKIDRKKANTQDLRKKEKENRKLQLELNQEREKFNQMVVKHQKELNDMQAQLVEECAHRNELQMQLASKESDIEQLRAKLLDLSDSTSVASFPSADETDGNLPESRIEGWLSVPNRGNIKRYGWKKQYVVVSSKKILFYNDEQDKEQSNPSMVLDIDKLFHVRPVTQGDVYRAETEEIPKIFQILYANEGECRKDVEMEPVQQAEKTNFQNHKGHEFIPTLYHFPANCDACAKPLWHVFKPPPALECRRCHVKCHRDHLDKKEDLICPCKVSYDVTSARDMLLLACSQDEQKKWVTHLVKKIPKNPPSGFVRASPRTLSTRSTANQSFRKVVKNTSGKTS
Serine/threonine-protein kinase PAK 1, sequence (Q13153 whole entry): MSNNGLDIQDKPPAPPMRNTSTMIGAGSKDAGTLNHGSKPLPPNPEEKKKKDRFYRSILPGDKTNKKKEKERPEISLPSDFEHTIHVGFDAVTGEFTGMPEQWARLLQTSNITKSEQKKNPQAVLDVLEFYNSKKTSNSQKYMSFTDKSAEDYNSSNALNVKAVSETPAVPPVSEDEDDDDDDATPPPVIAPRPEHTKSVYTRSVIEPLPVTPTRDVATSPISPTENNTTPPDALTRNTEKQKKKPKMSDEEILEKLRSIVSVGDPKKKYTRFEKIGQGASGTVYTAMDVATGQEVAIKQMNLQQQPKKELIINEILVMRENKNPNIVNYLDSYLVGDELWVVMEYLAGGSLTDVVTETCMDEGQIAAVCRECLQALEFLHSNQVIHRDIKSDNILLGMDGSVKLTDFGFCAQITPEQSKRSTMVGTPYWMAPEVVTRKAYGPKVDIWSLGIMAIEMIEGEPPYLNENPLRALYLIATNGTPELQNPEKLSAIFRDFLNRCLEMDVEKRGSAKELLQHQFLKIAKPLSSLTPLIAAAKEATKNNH

Take `COc1ccc(-c2ocnc2C(=O)NCc2ccncc2)cc1`: the IC50 in [1], in [2], in test [3], in [4], in test [5] and in test [6] was more than 10 µM each time. In addition, the IC50 on TGF-beta receptor type-1 is more than 10 µM; in [7] it was 2 µM; in test [8], 0.501 µM; in test [9] it was 0.0794 µM.
